# Compound activity: PubChem BioAssay, several laboratories
# Dynein transport: blocks dynein driven cargo transport along microtubules. 3617.4 mouse cells, GR-EGFP nuclear translocation imaging; test concentration mostly 20 µM; stimulated with dexamethasone, 1 µM; active compounds read low. z-score, hits read low. actives 0.47% (n = 220,000). AID 1381;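 active = plate z-score of nuclear minus cytoplasmic receptor signal below a set negative limit, without overly bright fluorescence or cell loss, cut at about -3.5 in these data, passing the limit was not always enough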;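 also: z-score of nuclear minus cytoplasmic ring GR-EGFP intensity difference per well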
#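 Also added – dexamethasone, 1.0 µM final · Buffer or medium – tet-free, stripped-serum medium · Schedule – induction 48 h, compound 1 h, agonist 30 min · Detection – formaldehyde fixation, Hoechst nuclear stain, 10x automated fluorescence imaging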
# Furin inhibitor: human furin inhibition. P09958. actives 0.061% (n = 220,000). purified furin, fluorogenic substrate cleavage. inhibition, % at 20 µM or 30 µM. AID 463115; in the data active = inhibition above about 25%
# Target sequence (P09958 108-714 limits assumed): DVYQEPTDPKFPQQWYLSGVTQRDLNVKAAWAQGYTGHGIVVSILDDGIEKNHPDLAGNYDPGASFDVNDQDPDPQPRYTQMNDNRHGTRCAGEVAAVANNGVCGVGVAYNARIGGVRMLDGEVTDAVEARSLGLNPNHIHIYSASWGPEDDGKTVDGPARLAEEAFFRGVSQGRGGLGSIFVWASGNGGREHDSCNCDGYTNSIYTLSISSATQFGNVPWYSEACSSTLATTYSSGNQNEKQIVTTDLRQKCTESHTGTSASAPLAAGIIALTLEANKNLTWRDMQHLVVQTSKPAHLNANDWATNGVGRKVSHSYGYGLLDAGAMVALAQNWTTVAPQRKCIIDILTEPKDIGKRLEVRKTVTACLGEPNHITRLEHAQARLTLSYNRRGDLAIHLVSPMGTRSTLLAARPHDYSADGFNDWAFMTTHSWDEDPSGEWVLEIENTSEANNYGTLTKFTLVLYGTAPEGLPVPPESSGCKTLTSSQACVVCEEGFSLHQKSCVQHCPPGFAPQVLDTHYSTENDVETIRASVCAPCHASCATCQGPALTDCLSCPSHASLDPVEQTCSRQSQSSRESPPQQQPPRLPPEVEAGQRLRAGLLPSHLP
# TNF necrop inh: inhibitors of TNF-alpha induced necroptosis in Jurkat FADD-/- cells; Jurkat FADD-/- TNF necroptosis rescue, ATP luminescence, 24 h; 0 = TNF only, 100 = no-TNF cells; actives 0.068% (n = 220,000); activation (protection from cell death), % at 10 µM; AID 463075;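 active = activation, meaning protection from cell death, of at least 50% relative to plate controls; inactive = activation below 50%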;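 also: necroptosis triggered by 40 ng/mL TNF-alpha added together with compound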
# Autophagy HCS: autophagy modulation, high-content screen; MEF GFP-LC3 puncta imaging; test concentration mostly 10 µM; calls only at 10 µM (by protocol); actives 0.98% (n = 190,000); AID 463193;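 active = percentage of spot-positive cells more than 3 SD above its plate mean, without a fluorescence outlier flag or 80% toxicity; inconclusive = no clear call, values can overlap the other calls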;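 also: spot-positive cell cutoff set from DMSO-treated cells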
# HSV augment: increases HSV replication in cells; HSV replication augmentation in cells, fold increase; maximum fold increase; actives 0.005% (n = 220,000); AID 1956; in the data active = maximum fold increase above about 1.5; inconclusive = no clear call, values can overlap the other calls; tested in PC3 cells
# zVAD death inh: blocks zVAD induced death of L929 cells; actives 0.38% (n = 220,000); viability rescue, % at 10 µM; L929 zVAD necroptosis rescue, ATP luminescence, 24 h; with zVAD 60 µM;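 active = activation, scaled between plate controls, above about 75%, limit read from the data; inactive = activation under that limit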;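 also: 0% = zVAD with DMSO and 100% = DMSO alone without zVAD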
# * marks the source's active call; other numbers are inactive results; i = inactive; ? = inconclusive; . = not tested or not shown; + = active, no number. Hits are enriched below; roughly 1.8% of the tested compounds scored in any of these assays.
SMILES,Dynein transport,Furin inhibitor,TNF necrop inh,Autophagy HCS,HSV augment,zVAD death inh
CC(C)CCN1CCN(Cc2ccc(Oc3ncccn3)cc2)CC1CCO (stereo not given),-0.42,-14,1,+,i,-1
COc1ccc(-c2ccc3c(N)c(C(=O)c4ccc(OC)c(OC)c4)sc3n2)cc1,0.11,-7,0,+,i,-1
CCN(CC)c1ccc(C=C2C(=O)OC(c3ccccc3)OC2=O)cc1 (stereo not given),-0.37,-6,0,i,i,2
CCOC(=O)C1=C(C)N=c2s/c(=C\c3ccc(OC(C)=O)c(OCC)c3)c(=O)n2C1/C=C/c1ccccc1 (stereo not given),-2.1,-14,-5,+,i,0
CS(=O)(=O)c1nc(-c2cccs2)cc(C(F)(F)F)n1,0.55,-9,-13,+,i,0
FC(F)Sc1nc2ccccc2[nH]1,-0.25,-13,0,.,i,1
O=C(Cn1ncc(Cl)c(Cl)c1=O)NCC1CCCCC1,-6.2*,-25,-13,i,i,-1
O=C(NC1CCCC1)C(c1ccccc1)N(Cc1cccnc1)C(=O)Cc1cccs1 (stereo not given),-0.29,-3,1,i,i,0
O/N=C(\c1ccc(Cl)cc1Cl)c1ncc(C(F)(F)F)cc1Cl,-0.75,-24,3,i,i,1
Nc1nc(-c2cccnc2)nn1C(=O)CCc1ccccc1,-0.58,-9,-2,i,i,1
N=c1c2c(-c3ccccc3)c(-c3ccccc3)n(Cc3ccco3)c2ncn1CCCN1CCOCC1,-0.64,-19,-5,i,i,2
Cc1ccsc1/C=N/Nc1nc2ccccc2s1,0.51,-17,18,i,i,66
COc1ccc(OC)c(Nc2nc3nonc3nc2N2CCCC(C)C2)c1 (stereo not given),-0.35,6,1,+,i,1
CCN(CC)c1ccc(NC2=C(Cl)C(=O)c3ccccc3C2=O)cc1,-4.4*,-13,-14,i,i,3
CN1c2ccsc2/C(=N/Nc2ccccc2)CS1(=O)=O,-1,-4,1,+,i,0
Nc1ccc(CC2SC(=O)NC2=O)cc1 (stereo not given),0.4,-24,1,i,i,1
CC(C)C[C@H](NC(=O)c1nc[nH]c1C(=O)N1CCN(C(=O)OC(C)(C)C)CC1)C(=O)OCc1ccccc1,0.24,-23,-3,i,i,0
CC(C)CN1CCNC(=O)C1CC(=O)NCc1cnn(-c2cccc(F)c2)c1 (stereo not given),-1.2,-24,0,i,i,1
C[C@H](NS(=O)(=O)c1ccccc1)C(=O)OCC(=O)NC(=O)Nc1ccc2c(c1)OCCO2,-0.19,-13,1,i,i,0
COCC1CCCN(Cc2nc(C(c3ccccc3)c3ccccc3)no2)C1 (stereo not given),-0.24,-22,0,+,i,-1
COc1cccc(C(=O)C2CCCN(C(=O)c3cccc(C#CC(C)(C)O)c3)C2)c1 (stereo not given),1,-6,2,i,i,0
COc1ccc(Br)cc1/C(C)=N/NC1=NCCN1,0.44,-15,-8,i,i,-1
CCN1CCN(CC(=O)N2N=CCC2c2ccccc2)CC1 (stereo not given),0.15,-15,1,.,i,-1
CC(C)c1ccc(Nc2nc(NCc3ccco3)nc(N3CCOCC3)n2)cc1,-0.59,-14,2,i,i,87*
Cc1cc(N2C(=O)C=CC2=O)c([N+](=O)[O-])cc1C,-6.3*,-5,0,i,i,1
Cc1ccc(-c2cc(C(=O)N/N=C/c3cccnc3)n[nH]2)o1,-1,-7,0,i,i,2
CCN(CC)c1ccc(/C=N/N=C(c2ccccc2)c2ccccc2)c(O)c1,-1.2,5,1,+,i,0
CCN(CC)CC(=O)Nc1ccc2c(c1)Nc1ccccc1CC2,-0.9,-9,-2,i,i,84*
CCOc1ccc(OCCN2C(=O)NC(Cc3c[nH]c4ccccc34)C2=O)cc1 (stereo not given),-0.75,-18,5,i,i,1
